Source: publication PMC6247064 (Cancer Science, 2018)

Test system: Japanese patients with advanced solid tumors
Assay: Phase 1 study: safety, tolerability, DLT and treatment-emergent adverse events
Type: in vivo, human
In short: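 Open-label single-arm dose levels of 80 or 105 mg/m2 IV were given on day 1 of 14-day cycles, with at most 6 patients per level. Adverse events were graded by CTCAE v4.03. DLTs were related events in cycle 1 meeting predefined hematologic or nonhematologic criteria. Tolerability required a cycle 1 DLT rate <33%. Primary G-CSF prophylaxis was barred during DLT evaluation; G-CSF was allowed for treatment-emergent neutropenia and as secondary prophylaxis.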

COc1cccc(OCCCN)c1-c1cc(Nc2cnc(C#N)cn2)n[nH]1 [Prexasertib]
TEAE related to study treatment: Febrile neutropenia (80 mg/m^2 N = 6, Grade 4): 1 (16.7) n (%)
TEAE related to study treatment: Headache (80 mg/m^2 N = 6, Grade 4): 0 n (%)
TEAE related to study treatment: Hypocalcemia (80 mg/m^2 N = 6, Grade 4): 0 n (%)
TEAE related to study treatment: Leukopenia (80 mg/m^2 N = 6, Grade 4): 3 (50.0) n (%)
TEAE related to study treatment: Lung infection (80 mg/m^2 N = 6, Grade 4): 0 n (%)
TEAE related to study treatment: Lymphocytopenia (80 mg/m^2 N = 6, Grade 4): 0 n (%)
TEAE related to study treatment: Nausea (80 mg/m^2 N = 6, Grade 4): 0 n (%)
TEAE related to study treatment: Neutropenia (80 mg/m^2 N = 6, Grade 4): 3 (50.0) n (%)
TEAE related to study treatment: Pyrexia (80 mg/m^2 N = 6, Grade 4): 0 n (%)
TEAE related to study treatment: Rash (80 mg/m^2 N = 6, Grade 4): 0 n (%)
TEAE related to study treatment: Rash maculopapular (80 mg/m^2 N = 6, Grade 4): 0 n (%)
TEAE related to study treatment: SVE (supraventricular extrasystoles) (80 mg/m^2 N = 6, Grade 4): 0 n (%)
TEAE related to study treatment: Stomatitis (80 mg/m^2 N = 6, Grade 4): 0 n (%)
TEAE related to study treatment: Thrombocytopenia (80 mg/m^2 N = 6, Grade 4): 1 (16.7) n (%)
Patients with at least 1 AE that led to a dose adjustment (80 mg/m^2 group): 5 patients
Patients with at least 1 AE that led to a dose delay (80 mg/m^2 group): 3 patients
Patients with at least 1 AE that led to dose reduction (80 mg/m^2 group (80 to 60 mg/m^2)): 4 patients
TEAE related to study treatment: Anemia (105 mg/m^2 N = 6, Any grade): 0 n (%)
TEAE related to study treatment: Any (105 mg/m^2 N = 6, Any grade): 6 (100) n (%)
TEAE related to study treatment: Atrial fibrillation (105 mg/m^2 N = 6, Any grade): 0 n (%)
TEAE related to study treatment: Constipation (105 mg/m^2 N = 6, Any grade): 1 (16.7) n (%)
TEAE related to study treatment: ECG QT prolonged (105 mg/m^2 N = 6, Any grade): 0 n (%)
TEAE related to study treatment: Fatigue (105 mg/m^2 N = 6, Any grade): 1 (16.7) n (%)
TEAE related to study treatment: Febrile neutropenia (105 mg/m^2 N = 6, Any grade): 1 (16.7) n (%)
TEAE related to study treatment: Headache (105 mg/m^2 N = 6, Any grade): 1 (16.7) n (%)
TEAE related to study treatment: Hypocalcemia (105 mg/m^2 N = 6, Any grade): 1 (16.7) n (%)
TEAE related to study treatment: Leukopenia (105 mg/m^2 N = 6, Any grade): 6 (100) n (%)
TEAE related to study treatment: Lung infection (105 mg/m^2 N = 6, Any grade): 0 n (%)
TEAE related to study treatment: Lymphocytopenia (105 mg/m^2 N = 6, Any grade): 0 n (%)
TEAE related to study treatment: Nausea (105 mg/m^2 N = 6, Any grade): 0 n (%)
TEAE related to study treatment: Neutropenia (105 mg/m^2 N = 6, Any grade): 6 (100) n (%)
TEAE related to study treatment: Pyrexia (105 mg/m^2 N = 6, Any grade): 1 (16.7) n (%)
TEAE related to study treatment: Rash (105 mg/m^2 N = 6, Any grade): 0 n (%)
TEAE related to study treatment: Rash maculopapular (105 mg/m^2 N = 6, Any grade): 1 (16.7) n (%)
TEAE related to study treatment: SVE (supraventricular extrasystoles) (105 mg/m^2 N = 6, Any grade): 0 n (%)
TEAE related to study treatment: Stomatitis (105 mg/m^2 N = 6, Any grade): 0 n (%)
TEAE related to study treatment: Thrombocytopenia (105 mg/m^2 N = 6, Any grade): 4 (66.7) n (%)
TEAE related to study treatment: Anemia (105 mg/m^2 N = 6, Grade 3): 0 n (%)
TEAE related to study treatment: Any (105 mg/m^2 N = 6, Grade 3): 3 (50.0) n (%)
TEAE related to study treatment: Atrial fibrillation (105 mg/m^2 N = 6, Grade 3): 0 n (%)
TEAE related to study treatment: Constipation (105 mg/m^2 N = 6, Grade 3): 0 n (%)
TEAE related to study treatment: ECG QT prolonged (105 mg/m^2 N = 6, Grade 3): 0 n (%)
TEAE related to study treatment: Fatigue (105 mg/m^2 N = 6, Grade 3): 0 n (%)
TEAE related to study treatment: Febrile neutropenia (105 mg/m^2 N = 6, Grade 3): 1 (16.7) n (%)
TEAE related to study treatment: Headache (105 mg/m^2 N = 6, Grade 3): 0 n (%)
TEAE related to study treatment: Hypocalcemia (105 mg/m^2 N = 6, Grade 3): 0 n (%)
TEAE related to study treatment: Leukopenia (105 mg/m^2 N = 6, Grade 3): 4 (66.7) n (%)
TEAE related to study treatment: Lung infection (105 mg/m^2 N = 6, Grade 3): 0 n (%)
TEAE related to study treatment: Lymphocytopenia (105 mg/m^2 N = 6, Grade 3): 0 n (%)
TEAE related to study treatment: Nausea (105 mg/m^2 N = 6, Grade 3): 0 n (%)
TEAE related to study treatment: Neutropenia (105 mg/m^2 N = 6, Grade 3): 3 (50.0) n (%)
TEAE related to study treatment: Pyrexia (105 mg/m^2 N = 6, Grade 3): 0 n (%)
TEAE related to study treatment: Rash (105 mg/m^2 N = 6, Grade 3): 0 n (%)
TEAE related to study treatment: Rash maculopapular (105 mg/m^2 N = 6, Grade 3): 0 n (%)
TEAE related to study treatment: SVE (supraventricular extrasystoles) (105 mg/m^2 N = 6, Grade 3): 0 n (%)
TEAE related to study treatment: Stomatitis (105 mg/m^2 N = 6, Grade 3): 0 n (%)
TEAE related to study treatment: Thrombocytopenia (105 mg/m^2 N = 6, Grade 3): 1 (16.7) n (%)
TEAE related to study treatment: Anemia (105 mg/m^2 N = 6, Grade 3 + 4): 0 n (%)
TEAE related to study treatment: Any (105 mg/m^2 N = 6, Grade 3 + 4): 6 (100) n (%)
TEAE related to study treatment: Atrial fibrillation (105 mg/m^2 N = 6, Grade 3 + 4): 0 n (%)
TEAE related to study treatment: Constipation (105 mg/m^2 N = 6, Grade 3 + 4): 0 n (%)
TEAE related to study treatment: ECG QT prolonged (105 mg/m^2 N = 6, Grade 3 + 4): 0 n (%)
TEAE related to study treatment: Fatigue (105 mg/m^2 N = 6, Grade 3 + 4): 0 n (%)
TEAE related to study treatment: Febrile neutropenia (105 mg/m^2 N = 6, Grade 3 + 4): 1 (16.7) n (%)
TEAE related to study treatment: Headache (105 mg/m^2 N = 6, Grade 3 + 4): 0 n (%)
TEAE related to study treatment: Hypocalcemia (105 mg/m^2 N = 6, Grade 3 + 4): 0 n (%)
TEAE related to study treatment: Leukopenia (105 mg/m^2 N = 6, Grade 3 + 4): 5 (83.3) n (%)
